ChEMBL document CHEMBL4152323, “N-(1,3,4-oxadiazol-2-yl)benzamide analogs, bacteriostatic agents against methicillin- and vancomycin-resistant bacteria” (Eur J Med Chem, 2018)
In brackets after ≈: the same amount, converted by molar mass. Activity calls are given as the source filed them. The calls are words filed in the database; no cut-off is given here.

Key:
Enterococcus faecalis [1] = assay: Bacteriostatic activity against vancomycin-resistant Enterococcus faecalis ATCC 51575 after 20 hrs by broth microdilution method; format: functional; details: ATCC 51575, 20 h
Procedure, shortened: (§1)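 Broth microdilution MIC over 128 to 1 μg/mL, run alongside methicillin, linezolid and vancomycin. MIC taken as the lowest concentration with no visible growth.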

Listeria monocytogenes = assay: Bacteriostatic activity against Listeria monocytogenes ATCC 19115 after 20 hrs by broth microdilution method; format: functional; details: ATCC 19115, 20 h
Procedure, shortened: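 MIC by broth microdilution across 128 to 1 μg/mL in 96-well plates, 37 °C for at least 20 h. MIC is the lowest concentration with no visible growth.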

Staphylococcus aureus [2] = assay: Antibacterial activity against Staphylococcus aureus assessed as growth inhibition at 16 ug/ml after 24 hrs; format: functional, organism-based
Procedure, shortened: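 S. aureus grown in Mueller Hinton Broth to early exponential phase, then exposed to compound (16 μg/mL; DMSO stocks 10 mg/mL) or DMSO in duplicate, 37 °C for 24 h. OD600 read; percent normalized OD600 = (X − media blank)/(DMSO control − media blank) × 100.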

Enterococcus faecalis [3] = assay: Bacteriostatic activity against Enterococcus faecalis ATCC 29212 after 20 hrs by broth microdilution method; format: functional; details: ATCC 29212, 20 h; procedure, shortened: as §1
Staphylococcus aureus [4] = assay: Bacteriostatic activity against methicillin-resistant Staphylococcus aureus ATCC 33592 after 20 hrs by broth microdilution method; format: functional; details: ATCC 33592, 20 h; procedure, shortened: as §1
Staphylococcus aureus [5] = assay: Bacteriostatic activity against Staphylococcus aureus ATCC 25923 after 20 hrs by broth microdilution method; format: functional; details: ATCC 25923, 20 h; procedure, shortened: as §1

SMILES	MIC (Enterococcus faecalis [1]) [µg/mL]	MIC (Listeria monocytogenes) [µg/mL]	growth inhibition (GI) (Staphylococcus aureus [2])	MIC (Enterococcus faecalis [3]) [µg/mL]	MIC (Staphylococcus aureus [4]) [µg/mL]	MIC (Staphylococcus aureus [5]) [µg/mL]
CC1CCCCN1S(=O)(=O)c1ccc(C(=O)Nc2nnc(-c3cccs3)o2)cc1 (centres undefined)	16 (≈ 37 µM)	16 (≈ 37 µM)	Active	16 (≈ 37 µM)	8 (≈ 18.5 µM)	8 (≈ 18.5 µM)
CN(C)S(=O)(=O)c1ccc(C(=O)Nc2nnc(-c3ccc(F)cc3)o2)cc1	32 (≈ 82 µM)	32 (≈ 82 µM)	Active	32 (≈ 82 µM)	16 (≈ 41 µM)	16 (≈ 41 µM)
C#CCNS(=O)(=O)c1ccc(C(=O)Nc2nnc(-c3ccc(Cl)cc3)o2)cc1	64 (≈ 154 µM)	64 (≈ 154 µM)	Active	64 (≈ 154 µM)	32 (≈ 76.8 µM)	64 (≈ 154 µM)
O=C(Nc1nnc(-c2ccc(Cl)cc2)o1)c1ccc(S(=O)(=O)N2CCCC2)cc1	16 (≈ 37 µM)	16 (≈ 37 µM)	Active	16 (≈ 37 µM)	8 (≈ 18.5 µM)	16 (≈ 37 µM)
COc1cccc(-c2nnc(NC(=O)c3ccc(S(=O)(=O)N(C)CC4CCCO4)cc3)o2)c1 (centres undefined)	32 (≈ 67.7 µM)	32 (≈ 67.7 µM)	Active	32 (≈ 67.7 µM)	32 (≈ 67.7 µM)	32 (≈ 67.7 µM)
CN(C)S(=O)(=O)c1ccc(C(=O)Nc2nnc(-c3ccc(Cl)cc3)o2)cc1	64 (≈ 157 µM)	64 (≈ 157 µM)	Active	64 (≈ 157 µM)	32 (≈ 78.7 µM)	64 (≈ 157 µM)
O=C(Nc1nnc(-c2cccs2)o1)c1ccc(S(=O)(=O)N2CCCCC2)cc1	64 (≈ 153 µM)	32 (≈ 76.5 µM)	Active	16 (≈ 38.2 µM)	32 (≈ 76.5 µM)	32 (≈ 76.5 µM)
O=C(Nc1nnc(-c2ccc(Cl)cc2)o1)c1ccc(S(=O)(=O)NC2CC2)cc1	16 (≈ 38.2 µM)	16 (≈ 38.2 µM)	Active	32 (≈ 76.4 µM)	16 (≈ 38.2 µM)	16 (≈ 38.2 µM)
CCN(CC)S(=O)(=O)c1ccc(C(=O)Nc2nnc(-c3ccc(Cl)cc3)o2)cc1	16 (≈ 36.8 µM)	16 (≈ 36.8 µM)	Active	32 (≈ 73.6 µM)	16 (≈ 36.8 µM)	16 (≈ 36.8 µM)
CCOC(=O)c1nnc(NC(=O)c2ccc(S(=O)(=O)N3C[C@H](C)C[C@H](C)C3)cc2)o1	–	–	inactive	–	–	–
CN(CC1CCCO1)S(=O)(=O)c1ccc(C(=O)Nc2nnc(-c3ccccc3)o2)cc1 (centres undefined)	–	–	Active	–	–	–
C[C@@H]1CN(S(=O)(=O)c2ccc(C(=O)Nc3nnc(-c4cccs4)o3)cc2)C[C@H](C)O1	–	–	inactive	–	–	–
C[C@@H]1C[C@H](C)CN(S(=O)(=O)c2ccc(-c3nnc(-c4cccs4)o3)cc2)C1	–	–	inactive	–	–	–
C[C@@H]1C[C@H](C)CN(S(=O)(=O)c2ccc(C(=O)Nc3nnc(-c4cccs4)[nH]3)cc2)C1	–	–	inactive	–	–	–
